The values below come from ChEMBL document CHEMBL1125823, “2-Phenylindole-linked [2-(aminoalkyl)pyridine]dichloroplatinum(II): complexes with a selective action on estrogen receptor positive mammary tumors” (1991).

Test [1] deals with MCF7. As to the kind of experiment: Effect on Estrogen receptor positive MCF-7 human breast cancer cell proliferation at 5x10E-6M. In kind it is functional. Put shortly: (§1)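 MCF-7 cells were kept in MEM with 5% charcoal-treated newborn calf serum and phenol red for 2 weeks, then about 2×10^4 cells were plated per well. Compounds in 0.1% DMF were added 2 days later and renewed on day 4; DMF alone served as control. Coulter cell counts were taken on day 5; mean of six dishes ± SD; % T/C.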

Test [2] concerns the target T1, Estrogen receptor (Mus musculus) (UniProt O08537+P19785). The test can be described thus: Percent inhibition of estrone stimulated uterotrophic effect in mice at 150 ug. In kind it is functional. In short, it runs like this: (§2)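 Immature mice given test compound per animal sc on three consecutive days together with 0.4 μg estrone/animal/day. Killed 24 h after last injection; uteri fixed in Bouin, dried 100 °C 24 h and weighed. Inhibition = 100 − [(W_S,T − W_V)/(W_S − W_V) × 100] using relative uterus weights; 6-10 animals; Wilcoxon-Mann-Whitney U test.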
Target sequence in this assay (O08537 whole entry, looked up): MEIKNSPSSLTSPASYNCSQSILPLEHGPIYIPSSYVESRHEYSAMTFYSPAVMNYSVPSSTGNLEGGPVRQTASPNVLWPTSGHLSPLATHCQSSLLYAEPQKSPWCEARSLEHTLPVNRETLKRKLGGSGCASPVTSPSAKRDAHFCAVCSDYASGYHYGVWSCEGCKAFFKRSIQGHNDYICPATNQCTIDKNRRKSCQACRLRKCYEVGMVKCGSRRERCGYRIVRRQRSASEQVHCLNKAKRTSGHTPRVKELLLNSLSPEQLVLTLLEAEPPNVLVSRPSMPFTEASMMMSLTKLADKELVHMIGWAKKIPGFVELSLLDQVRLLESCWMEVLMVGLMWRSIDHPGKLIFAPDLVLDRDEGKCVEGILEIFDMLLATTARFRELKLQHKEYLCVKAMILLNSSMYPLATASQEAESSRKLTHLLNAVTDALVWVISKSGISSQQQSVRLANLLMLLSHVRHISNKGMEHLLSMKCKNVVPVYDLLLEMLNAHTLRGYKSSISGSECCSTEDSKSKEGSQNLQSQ
Target sequence in this assay (P19785 whole entry, looked up): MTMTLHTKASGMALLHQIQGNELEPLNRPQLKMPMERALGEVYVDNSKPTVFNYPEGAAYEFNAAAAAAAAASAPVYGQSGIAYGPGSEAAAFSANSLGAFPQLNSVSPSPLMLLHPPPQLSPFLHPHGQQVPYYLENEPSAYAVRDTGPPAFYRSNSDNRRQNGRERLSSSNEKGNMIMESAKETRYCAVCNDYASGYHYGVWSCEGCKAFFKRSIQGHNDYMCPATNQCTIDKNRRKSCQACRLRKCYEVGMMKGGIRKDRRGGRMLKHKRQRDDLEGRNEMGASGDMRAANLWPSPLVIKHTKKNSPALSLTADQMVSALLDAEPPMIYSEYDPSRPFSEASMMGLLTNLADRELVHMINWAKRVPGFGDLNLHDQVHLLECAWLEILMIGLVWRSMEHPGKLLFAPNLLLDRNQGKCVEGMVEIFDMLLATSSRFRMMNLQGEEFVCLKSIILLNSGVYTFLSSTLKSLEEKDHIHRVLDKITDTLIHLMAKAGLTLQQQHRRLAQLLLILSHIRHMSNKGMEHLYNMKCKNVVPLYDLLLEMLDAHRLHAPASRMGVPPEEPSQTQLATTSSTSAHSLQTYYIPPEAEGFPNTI

For test [3], the system named is MCF7. As to the kind of experiment: Effect on Estrogen receptor positive MCF-7 human breast cancer cell proliferation at 1x10E-6M (control = 62.7+/-8.8). In kind it is functional. In short, it runs like this:
as §1

Test [4] deals with MCF7. The test can be described thus: Effect on Estrogen receptor positive MCF-7 human breast cancer cell proliferation at 5x10E-7M (control = 62.7+/-8.8). In kind it is functional. In short, it runs like this:
as §1

Test [5] concerns the target T1, Estrogen receptor (Mus musculus). The test can be described thus: Anti-uterotrophic effect in mice as relative uterine weight(mg) at 15 ug. Type of test: functional. Put shortly: (§3)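 Immature mice received the compound sc per animal on three consecutive days, alone or with 0.4 µg estrone per animal per day. Uteri were taken 24 h after the last injection, Bouin-fixed, dried at 100 °C for 24 h and weighed. Relative uterus weight = dry weight (mg)/body weight (g) × 100; mean of 6-10 animals ± SD; Mann-Whitney U test.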
Target sequence in this assay (O08537 whole entry, looked up): as the sequence (O08537 whole entry, looked up) above
Target sequence in this assay (P19785 whole entry, looked up): as the sequence (P19785 whole entry, looked up) above

Test [6] concerns MCF7. As to the kind of experiment: Effect on [3H]thymidine incorporation into estrogen receptor positive MCF-7 human breast cancer cells at 5x10E-6M (control = 48.6+/-3.6). In kind it is functional. In short, it runs like this:
(§4)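 MCF-7 cells in improved MEM with glutamine, gentamycin and 5% newborn calf serum, switched to charcoal-treated serum two weeks ahead; phenol red present; 37 °C, 5% CO2. About 2×10^4 cells plated per well; compound in 0.1% DMF added 2 days later, renewed on day 4; labelled 3 days later with 1 μCi [3H]thymidine per well for 2 h; cpm/dish, mean of six dishes ± SD.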

The target of test [7] is T1, Estrogen receptor (Mus musculus). The test can be described thus: Anti-uterotrophic effect in hormone-dependent transplant MXT bearing mice as relative uterine weight in treated and control mice at 12.2 mg (control=100+/-24). In kind it is functional.
Target sequence in this assay (O08537 whole entry, looked up): as the sequence (O08537 whole entry, looked up) above
Target sequence in this assay (P19785 whole entry, looked up): as the sequence (P19785 whole entry, looked up) above
Test [8] shares this target. As to the kind of experiment: Percent inhibition of estrone stimulated uterotrophic effect in mice at 15 ug. Type of test: functional. In short, it runs like this: as §2
Target sequence in this assay (O08537 whole entry, looked up): as the sequence (O08537 whole entry, looked up) above
Target sequence in this assay (P19785 whole entry, looked up): as the sequence (P19785 whole entry, looked up) above
Test [9] is filed under the species Mus musculus. The test can be described thus: Relative tumor weight in treated compared to control mice bearing hormone-dependent transplanted MXT mammary tumors at 12.2 mg.
For test [10], the system named is MCF7. As to the kind of experiment: Effect on Estrogen receptor positive MCF-7 human breast cancer cell proliferation at 5x10E-7M. Type of test: functional. In short, it runs like this: as §1
The test system of test [11] is MCF7. The test can be described thus: Effect on Estrogen receptor positive MCF-7 human breast cancer cell proliferation at 5x10E-6M (control = 62.7+/-8.8). Type of test: functional. In short, it runs like this: as §1
The test system of test [12] is MCF7. The test can be described thus: (§5) Effect on [3H]thymidine incorporation into estrogen receptor positive MCF-7 human breast cancer cells at 5x10E-7M (control=48.6+/-3.6). In kind it is functional. Put shortly: as §4
The subject of test [13] is MCF7. The test can be described thus: Effect on [3H]thymidine incorporation into estrogen receptor positive MCF-7 human breast cancer cells at 5x10E-7M.
Test [14] concerns MCF7. The test can be described thus: Effect on Estrogen receptor positive MCF-7 human breast cancer cell proliferation at 1x10E-6M. Type of test: functional. Put shortly:
as §1

The target of test [15] is T1, Estrogen receptor (Mus musculus). The test can be described thus: Uterotrophic effect in mice as relative uterine weight(mg) at 150 ug (control = 14.5+/-2.1). In kind it is functional, tissue-based. In short, it runs like this:
(§6)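 Immature mice dosed sc per animal on three consecutive days; vehicle controls. Killed and weighed 24 h after last injection; uteri fixed in Bouin solution 2 h, washed with alcoholic LiCl, dried at 100 °C for 24 h. Relative uterus weight = uterine dry weight (mg)/body weight (g) × 100; mean of 6-10 animals ± SD.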
Target sequence in this assay (O08537 whole entry, looked up): as the sequence (O08537 whole entry, looked up) above
Target sequence in this assay (P19785 whole entry, looked up): as the sequence (P19785 whole entry, looked up) above

The test system of test [16] is MCF7. The test can be described thus: Effect on [3H]thymidine incorporation into estrogen receptor positive MCF-7 human breast cancer cells at 1x10E-6M. In kind it is functional. Put shortly: (§7)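 MCF-7 cells were grown in MEM with charcoal-treated 5% newborn calf serum and phenol red, then treated with compounds in 0.1% DMF (renewed on day 4) alongside DMF controls. They were labeled 3 days later with 1 µCi [³H]thymidine per well for 2 h, and incorporated radioactivity per dish was measured; mean of six dishes ± SD; % T/C.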

For test [17], the system named is MCF7. As to the kind of experiment: Effect on [3H]thymidine incorporation into estrogen receptor positive MCF-7 human breast cancer cells at 1x10E-6M (control = 48.6+/-3.6). Type of test: functional. Put shortly: as §7
The target of test [18] is T1, Estrogen receptor (Mus musculus). As to the kind of experiment: Uterotrophic effect in mice as relative uterine weight(mg) at 15 ug (control = 14.5+/-2.1). Type of test: functional, tissue-based. In short, it runs like this:
as §6
Target sequence in this assay (O08537 whole entry, looked up): as the sequence (O08537 whole entry, looked up) above
Target sequence in this assay (P19785 whole entry, looked up): as the sequence (P19785 whole entry, looked up) above

The species named for test [19] is Mus musculus. As to the kind of experiment: Anti-tumor activity in hormone-dependent transplant MXT mammary tumor bearing mice at 12.2 mg (control=197+/-130). In kind it is functional.
Test [20] relates to MCF7. The test can be described thus: Effect on [3H]thymidine incorporation into estrogen receptor positive MCF-7 human breast cancer cells at 5x10E-6M. Type of test: functional. In short, it runs like this:
as §4

For test [21], the target named is T1, Estrogen receptor (Mus musculus). The test can be described thus: Anti-uterotrophic effect in mice as relative uterine weight(mg) at 150 ug. Type of test: functional. In short, it runs like this:
as §3

The species entered for test [22] is Mus musculus. As to the kind of experiment: Antitumor activity in hormone-dependent transplant MXT mammary tumor bearing mice at 20 mg (control=197+/-130). Type of test: functional, organism-based.
For test [23], the species on record is Mus musculus. As to the kind of experiment: Relative tumor weight in treated compared to control mice bearing hormone-dependent transplanted MXT mammary tumors at 20 mg. In kind it is functional, organism-based.
Test [24] has as its system MCF7. The test is described as §5. Type of test: functional, cell-based. In short, it runs like this:
as §4

For test [25], the target named is T1, Estrogen receptor (Mus musculus). As to the kind of experiment: Anti-uterotrophic effect in hormone-dependent transplant MXT bearing mice as relative uterine weight in treated and control mice at 20 mg (control=100+/-24). Type of test: functional.
Target sequence in this assay (P19785 whole entry, looked up, chain 1 of 2): as the sequence (P19785 whole entry, looked up) above
Target sequence in this assay (O08537 whole entry, looked up, chain 2 of 2): as the sequence (O08537 whole entry, looked up) above
The target is the same in test [26]. The test can be described thus: Anti-uterotrophic effect in mice as relative uterine weight(mg) at 250 ug. In kind it is functional. In short, it runs like this: as §3
Target sequence in this assay (P19785 whole entry, looked up, chain 1 of 2): as the sequence (P19785 whole entry, looked up) above
Target sequence in this assay (O08537 whole entry, looked up, chain 2 of 2): as the sequence (O08537 whole entry, looked up) above
Test [27] has the same target. As to the kind of experiment: Uterotrophic effect in mice as relative uterine weight(mg) at 250 ug (control = 14.5+/-2.1). In kind it is functional, tissue-based. Put shortly:
as §6
Target sequence in this assay (P19785 whole entry, looked up, chain 1 of 2): as the sequence (P19785 whole entry, looked up) above
Target sequence in this assay (O08537 whole entry, looked up, chain 2 of 2): as the sequence (O08537 whole entry, looked up) above

Test [28] has the same target. As to the kind of experiment: Uterotrophic effect in mice as relative uterine weight(mg) at 25 ug (control = 14.5+/-2.1). In kind it is functional, tissue-based. In short, it runs like this: as §6
Target sequence in this assay (P19785 whole entry, looked up, chain 1 of 2): as the sequence (P19785 whole entry, looked up) above
Target sequence in this assay (O08537 whole entry, looked up, chain 2 of 2): as the sequence (O08537 whole entry, looked up) above

Take `Oc1ccc(-c2cc3cc(O)ccc3n2CCCCCCNCc2ccccn2)cc1`: the T/C amounted to 31% in [1]; 78% in [7]; 80% in test [9]; 54% in [10]; 47% in test [13]; 53% in test [14]. Moreover, the T/C in [16] is recorded as 41%; in [20] it was 20%. In addition, the inhibition in test [2] came to 5%; in test [8], 18%. Moreover, the Cell no/dish was 334000 in test [3], 335000 in [4] and 195000 in test [11]. The Relative uterus weight in test [5] came to 40.6 mg; in [15], 22.1 mg; in test [18], 13.6 mg; in test [21] it was 46.1 mg. The values for the Activity in test [6] and in test [17] were 9600 and 20000, respectively. The “[3H] thymidinecpm/dish” value in test [12] was 22800. Moreover, the Tumor weight in test [19] was found to be 158 mg.

Regarding “[5-hydroxy-2-(4-hydroxyphenyl)-1-[omega-[(2-pyridylmethyl)amino]hexyl]indole]dichloroplatinum (II) complex”, the T/C in [1] turned out to be 55%; in test [23] it was 40%; in [10], 77%; in test [25], 103%; in test [14], 64%; in test [16], 57%. Further, the T/C in [20] was found to be 34%. The Tumor weight in test [22] is 80 mg. For the same compound, the Cell no/dish in [3] came out at 401000; in [4] it was 482000; in test [11], 345000. Further, the Activity in test [6] was found to be 16700; in test [17], 27500. In [24], this compound registered a [3H] thymidine cpm/dish of 33400. Also, the Relative uterus weight in test [26] worked out at 52.7 mg; in test [27], 16.3 mg; in test [28], 12.7 mg.
